Measurements: ChEMBL document CHEMBL1157649, “Cytotoxic 2-benzylidene-6-(nitrobenzylidene)cyclohexanones which display substantially greater toxicity for neoplasms than non-malignant cells” (Bioorg Med Chem, 2010)

Columns and labels:
[1] = Cytotoxicity against human HGF cells after 24 hrs; format: cell-based; details: for CC50: hgf, 24 h; for CC50 at 24 h: HGF cells
Method in brief: (§1)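 Cells (HGF gingival fibroblasts, HPC pulp cells, HPLF periodontal ligament fibroblasts, HSC-2 and HSC-4 squamous carcinoma, HL-60 promyelocytic leukemia) were exposed to graded concentrations for 24 h, up to a maximum of 400 μM. CC50 is the concentration reducing viable cell number by 50%, taken from dose–response curves. Values are from duplicate determinations differing by less than 5%.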

[2] = Cytotoxicity against human HPC cells after 24 hrs; format: cell-based; details: for CC50: hpc, 24 h; for CC50 at 24 h: HPC cells; method in brief: as §1
[3] = Cytotoxicity against human HPLF cells after 24 hrs; format: cell-based; details: for CC50: hplf, 24 h; for CC50 at 24 h: HPLF cells; method in brief: as §1
HSC-2 [4] = assay: Cytotoxicity against human HSC2 cells after 24 hrs; format: functional; details: HSC-2, 24 h; method in brief: as §1
HSC-4 [5] = assay: Cytotoxicity against human HSC4 cells after 24 hrs; format: functional; details: HSC-4, 24 h; method in brief: as §1
HL-60 [6] = assay: Cytotoxicity against human HL60 cells after 24 hrs; format: functional; details: HL-60, 24 h; method in brief: as §1
[7] = Partition coefficient, log P of the compound; format: physicochemical; details: octanol/water
Mus musculus [8] = assay: Toxicity in mouse assessed as induction of mortality at 30 to 300 mg/kg, ip; format: organism-based; design: dose 30-300 mg/kg, route intraperitoneal; details: in vivo
HSC-2 [9] = assay: Selectivity index, ratio of CC50 for human normal cells to CC50 for human HSC2 cells; format: functional
Method in brief: (§2)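 The index is the average CC50 toward the three normal cell types (HGF, HPC, HPLF) divided by the CC50 toward the indicated malignant line.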

HSC-4 [10] = assay: Selectivity index, ratio of CC50 for human normal cells to CC50 for human HSC4 cells; format: functional; method in brief: as §2
HL-60 [11] = assay: Selectivity index, ratio of CC50 for human normal cells to CC50 for human HL60 cells; format: functional; method in brief: as §2
Mus musculus [12] = assay: Neurotoxicity in mouse assessed at 30 to 300 mg/kg, ip after 0.5 hrs; format: toxicity, organism-based; design: dose 30-300 mg/kg, route intraperitoneal; details: in vivo
Method in brief: (§3)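 Mice received 30, 100 or 300 mg/kg intraperitoneally and were examined at 0.5 and 4 h for mortality and neurological deficit, following NINDS screening protocols. Results were recorded as the number of mice showing a deficit over the number treated per dose.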

Mus musculus [13] = assay: Neurotoxicity in mouse assessed at 30 to 300 mg/kg, ip after 4 hrs; format: toxicity, organism-based; design: dose 30-300 mg/kg, route intraperitoneal; details: in vivo; method in brief: as §3

Row | Compound | CC50 [1] [µM] | CC50 [2] [µM] | CC50 [3] [µM] | CC50 (HSC-2 [4]) [µM] | CC50 (HSC-4 [5]) [µM] | CC50 (HL-60 [6]) [µM] | logP [7] | Activity (Mus musculus [8]) | Selectivity Index (HSC-2 [9]) | Selectivity Index (HSC-4 [10]) | Selectivity Index (HL-60 [11]) | Activity (Mus musculus [12]) | Activity (Mus musculus [13]) | CC50 at 24 h [1] [µM] | CC50 at 24 h [2] [µM] | CC50 at 24 h [3] [µM]
1 | CN(C)c1ccc(/C=C2\CCC/C(=C\c3cccc([N+](=O)[O-])c3)C2=O)cc1 | > 400 | > 400 | > 400 | 32 | 71 | 30 | 5 | Non-toxic | – | – | – | – | – | – | – | –
2 | COc1cc(OC)c(OC)cc1/C=C1\CCC/C(=C\c2ccc([N+](=O)[O-])cc2)C1=O | > 400 | > 400 | > 400 | 67 | 250 | 400 | – | Non-toxic | >6 | >1.6 | 1 | – | – | – | – | –
3 | O=C1/C(=C/c2ccc(F)cc2)CCC/C1=C\c1ccccc1[N+](=O)[O-] | 82 | 11 | 67 | 2.7 | 2.2 | 3 | – | Non-toxic | – | – | – | Non-toxic | Non-toxic | – | – | –
4 | O=C1CCCC/C1=C\c1cccc([N+](=O)[O-])c1 | 74 | 49 | 56 | 6.6 | 18 | 5.8 | – | Non-toxic | 9.1 | 3.3 | 10 | – | – | – | – | –
5 | O=C1/C(=C/c2ccccc2)CCC/C1=C\c1ccc([N+](=O)[O-])cc1 | 371 | 123 | 282 | 4.9 | 9.2 | 20 | 4.93 | Non-toxic | 53 | 28 | 13 | Non-toxic | Non-toxic | – | – | –
6 | O=C1/C(=C/c2ccc(Cl)cc2)CCC/C1=C\c1ccc([N+](=O)[O-])cc1 | – | – | – | 1.5 | 2.7 | 4.1 | 5.6 | Non-toxic | 193 | 107 | 71 | Non-toxic | Non-toxic | 191 | 345 | 332
7 | O=C1/C(=C/c2ccccc2)CCC/C1=C\c1cccc([N+](=O)[O-])c1 | 25 | 14 | 18 | 3.7 | 2.4 | 3 | 4.9 | Non-toxic | 5.1 | 7.9 | 6.3 | – | – | – | – | –
8 | COc1ccc(/C=C2\CCC/C(=C\c3ccccc3[N+](=O)[O-])C2=O)cc1 | > 400 | > 400 | 386 | 11 | 24 | 26 | 4.76 | Non-toxic | – | – | – | Non-toxic | Non-toxic | – | – | –
9 | COc1ccc(/C=C2\CCC/C(=C\c3ccc([N+](=O)[O-])cc3)C2=O)cc1 | – | – | – | > 400 | > 400 | > 400 | 4.98 | Non-toxic | 1 | 1 | 1 | Non-toxic | Non-toxic | > 400 | > 400 | > 400
10 | COc1cc(/C=C2\CCC/C(=C\c3ccccc3[N+](=O)[O-])C2=O)cc(OC)c1OC | 44 | 35 | 79 | 5.9 | 6.5 | 3 | 4.33 | Non-toxic | 9 | 8.2 | 18 | Non-toxic | Non-toxic | – | – | –
11 | O=C1/C(=C/c2ccc(F)cc2)CCC/C1=C\c1ccc([N+](=O)[O-])cc1 | 326 | > 400 | > 400 | 19 | 15 | 32 | 5.09 | Non-toxic | – | – | – | – | – | – | – | –
12 | O=C1/C(=C/c2ccc(Cl)cc2)CCC/C1=C\c1cccc([N+](=O)[O-])c1 | 39 | 18 | 38 | 2.2 | 2.3 | 3.2 | 5.58 | – | 15 | 14 | 10 | – | – | – | – | –
13 | COc1ccc(/C=C2\CCC/C(=C\c3ccc([N+](=O)[O-])cc3)C2=O)c(OC)c1OC | > 400 | > 400 | > 400 | > 400 | > 400 | > 400 | – | Non-toxic | 1 | 1 | 1 | Non-toxic | Non-toxic | – | – | –
14 | Cc1ccc(/C=C2\CCC/C(=C\c3ccc([N+](=O)[O-])cc3)C2=O)cc1 | > 400 | 92 | 348 | 6.6 | 13 | 27 | 5.38 | Non-toxic | >42 | >22 | >10 | – | – | – | – | –
15 | Cc1ccc(/C=C2\CCC/C(=C\c3cccc([N+](=O)[O-])c3)C2=O)cc1 | > 400 | 192 | > 400 | 17 | 45 | 38 | 5.35 | Non-toxic | >20 | >7.4 | >8.7 | Non-toxic | Non-toxic | – | – | –
16 | COc1cc(/C=C2\CCC/C(=C\c3ccc([N+](=O)[O-])cc3)C2=O)cc(OC)c1OC | – | – | – | 0.76 | 1.5 | 1.1 | 4.56 | Non-toxic | 466 | 236 | 322 | – | – | 336 | 347 | 378
17 | O=C1/C(=C/c2ccccc2)CCC/C1=C\c1ccccc1[N+](=O)[O-] | 93 | 16 | 26 | 3.8 | 3.2 | 3.7 | 4.7 | Non-toxic | 12 | 14 | 12 | Non-toxic | Non-toxic | – | – | –
18 | COc1cc(OC)c(/C=C2\CCC/C(=C\c3ccc([N+](=O)[O-])cc3)C2=O)c(OC)c1 | > 400 | > 400 | > 400 | > 400 | > 400 | 11 | – | Non-toxic | 1 | 1 | >36 | Non-toxic | Non-toxic | – | – | –
19 | CN(C)c1ccc(/C=C2\CCC/C(=C\c3ccc([N+](=O)[O-])cc3)C2=O)cc1 | > 400 | > 400 | > 400 | 11 | > 400 | > 400 | 5.03 | Non-toxic | – | – | – | – | – | – | – | –
20 | CN(C)c1ccc(/C=C2\CCC/C(=C\c3ccccc3[N+](=O)[O-])C2=O)cc1 | > 400 | > 400 | > 400 | > 400 | > 400 | > 400 | 4.8 | – | 1 | 1 | 1 | – | – | – | – | –
21 | COc1ccc(/C=C2\CCC/C(=C\c3cccc([N+](=O)[O-])c3)C2=O)cc1 | > 400 | 33 | 354 | 4.8 | 11 | 7.2 | 4.96 | Non-toxic | >55 | >24 | >36 | – | – | – | – | –
22 | Cc1ccc(/C=C2\CCC/C(=C\c3ccccc3[N+](=O)[O-])C2=O)cc1 | > 400 | > 400 | > 400 | 11 | 40 | 11 | 5.15 | – | >36 | >10 | >36 | – | – | – | – | –
23 | O=C1/C(=C/c2ccc(F)cc2)CCC/C1=C\c1cccc([N+](=O)[O-])c1 | 42 | 38 | 36 | 2.2 | 2.5 | 1 | 5.07 | Non-toxic | – | – | – | – | – | – | – | –
24 | O=C1CCCC/C1=C\c1ccccc1[N+](=O)[O-] | 218 | 117 | 103 | 28 | 29 | 27 | – | Non-toxic | 5.2 | 5 | 5.4 | – | – | – | – | –
